In ChEMBL document CHEMBL5252546, “Salutaxel, a Conjugate of Docetaxel and a Muramyl Dipeptide (MDP) Analogue, Acts as Multifunctional Prodrug That Inhibits Tumor Growth and Metastasis” (J Med Chem, 2018):
Calls of active or inactive are those of the source. The rule behind the calls is not given here.

Assays:
[1] = Toxicity in BALB/c mouse injected with mouse 4T1 cells assessed as decrease in body weight at 20 mg/kg,iv administrated once per week for 4 weeks; format: organism-based; set-up: scale not given: the % may be the effect or the level left; details: in vivo, 672 h
[2] = AUC (0-infinity) in male rat at 4 mg/kg,iv measured upto 24 hrs; format: ADME, organism-based; set-up: time < 24 hrs, dose 4 mg/kg, route iv; details: in vivo
Summary of the method: (§1)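 Single iv dose: rats 2, 4 or 8 mg/kg by intravenous injection; Beagle dogs 1, 2 or 4 mg/kg by intravenous infusion. Plasma concentration–time data were analysed by sex and pooled. Reported parameters: Cmax, Tmax, AUC0−t, AUC0−∞, MRT0−∞, t1/2, CL, Vss, given as mean ± SD.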

[3] = Acute toxicity in Sprague-Dawley rat assessed as lethal dose at iv administration; format: organism-based; details: in vivo
Summary of the method: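 Acute toxicity after a single intravenous administration. […] In dogs, an approximate lethal dose range was determined.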

[4] = Volume of distribution at steady state in female rat at 4 mg/kg,iv measured upto 24 hrs; format: ADME, organism-based; details: in vivo, read-out: Vdss
[5] = Clearance in male Beagle dog at 1 mg/kg,iv measured upto 24 hrs; format: ADME, organism-based, Canis lupus familiaris; details: in vivo
Summary of the method: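 Beagle dogs were given a single iv infusion at 1, 2 or 4 mg/kg. Plasma parent drug and released docetaxel were followed over time. Cmax, Tmax, AUC, MRT, t1/2, CL and Vss were reported by sex and for all dogs combined.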

4T1 [6] = test: Antitumor activity against mouse 4T1 cells implanted in BALB/c mouse assessed as decrease in lung MMP9 expression level at 5 to 20 mg/kg,iv administrated once per week for 4 weeks by western blot assay; format: functional, organism-based; details: dose 5-20 mg/kg
Summary of the method: (§2)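 4T1 fat-pad model in BALB/c mice, iv once weekly for 4 weeks; MMP9, MMP2 and NOD1 in spleen, lung and tumour by western blot, β-actin loading control; bands averaged over five mice per group, representative of two independent experiments.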

[7] = Drug metabolism in monkey hepatocytes assessed as docetaxel metabolite formation at 20 uM incubated for 180 mins; format: ADME, cell-based, Macaca mulatta, Hepatocyte; details: rhesus monkey, 3 h
[8] = Toxicity in BALB/c mouse xenografted with human A549/Taxol cells assessed as body weight loss at 10 mg/kg,iv administrated once per week for 3 weeks; format: organism-based, A549/TR; details: in vivo, 504 h
4T1 [9] = test: Antitumor activity against mouse 4T1 cells implanted in BALB/c mouse assessed as decrease in spleen MMP9 expression level at 5 to 20 mg/kg,iv administrated once per week for 4 weeks by western blot assay; format: functional, organism-based; details: dose 5-20 mg/kg; summary of the method: as §2
[10] = MRT (0 to infinity) in female Beagle dog at 4 mg/kg,iv measured upto 24 hrs; format: ADME, organism-based, Canis lupus familiaris; details: in vivo
4T1 [11] = test: Antitumor activity against mouse 4T1 cells implanted in BALB/c mouse assessed as decrease in serum MMP9 level at 20 mg/kg,iv administrated once per week for 4 weeks by ELISA; format: functional, organism-based
Summary of the method: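 4T1 fat-pad model in BALB/c mice, iv 5–20 mg/kg once weekly for 4 weeks, with vehicle and naive groups; serum MMP9, TIMP-1, IL-6 and S100A9 measured by mouse ELISA kits.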

[12] = Volume of distribution at steady state in male rat at 2 mg/kg,iv measured upto 24 hrs; format: ADME, organism-based; details: in vivo, read-out: Vdss
[13] = AUC (0-t) in male Beagle dog at 4 mg/kg,iv measured upto 24 hrs; format: ADME, organism-based, Canis lupus familiaris; set-up: dose 4 mg/kg, time < 24 hrs, route iv; details: in vivo; summary of the method: as §1
[14] = Half life in rat at 8 mg/kg,iv measured upto 24 hrs; format: ADME, organism-based; details: in vivo
4T1 [15] = test: Antitumor activity against mouse 4T1 cells xenografted with BALB/c mouse assessed as inhibition of tumor growth at 20 mg/kg,iv administrated once per week for 4 weeks; format: functional; details: 4T1, 672 h
Summary of the method: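 4T1 cells injected into the mammary fat pad of BALB/c mice; iv saline vehicle or 5, 10 or 20 mg/kg once weekly for 4 weeks; body weight, tumour volume, tumour weight, lung metastatic nodule count and metastasis score recorded; n = 10, mean ± SEM, ANOVA and Student's t test.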

4T1 [16] = test: Antitumor activity against mouse 4T1 cells implanted in BALB/c mouse assessed as decrease in IL-1beta mRNA expression in lung at 20 mg/kg,iv administrated qd for 2 days by qRT-PCR analysis; format: functional, organism-based; details: time 2.0 day
Summary of the method: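 Day 19 after 4T1 implantation, mice randomised into five groups; iv vehicle or 20 mg/kg plus ip C12-iE-DAP (50 μg/mouse) and MDP (100 μg/mouse) once daily for 2 days; killed after 48 h; lung mRNA for MMP8, MMP9, PROK2, S100A8, S100A9 and IL-1β by qPCR; mean ± SEM.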

[17] = Stability in dog plasma assessed as compound remaining at 1 uM incubated for 6 hrs; format: ADME, cell-free, Canis lupus familiaris
[18] = Tmax in Beagle dog at 1 mg/kg,iv measured upto 24 hrs; format: ADME, organism-based, Canis lupus familiaris; details: in vivo
[19] = Toxicity in BALB/c mouse xenografted with human HCT-116 cells assessed as body weight loss at 10 mg/kg,iv administrated once per week for 3 weeks; format: organism-based; details: in vivo, 504 h
[20] = Clearance in male rat at 8 mg/kg,iv measured upto 24 hrs; format: ADME, organism-based; details: in vivo
Summary of the method: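 Rats were given a single iv injection at 2, 4 or 8 mg/kg. Plasma parent drug and released docetaxel were followed over time. Cmax, Tmax, AUC, MRT, t1/2, CL and Vss were reported for males, females and all animals combined.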

[21] = Prodrug conversion in mouse tumor implanted with mouse 4T1 cells assessed as half life of docetaxel at 4 mg/kg,iv measured upto 72 hrs; format: ADME, organism-based, Neoplasm; details: in vivo
[22] = Half life in rat at 4 mg/kg,iv measured upto 24 hrs; format: ADME, organism-based; details: in vivo
[23] = Tmax in female Beagle dog at 4 mg/kg,iv measured upto 24 hrs; format: ADME, organism-based, Canis lupus familiaris; details: in vivo
[24] = Half life in male Beagle dog at 1 mg/kg,iv measured upto 24 hrs; format: ADME, organism-based, Canis lupus familiaris; details: in vivo
[25] = Drug metabolism in rat feces assessed as metabolite docetaxel formation at 4 mg/kg,iv measured after 24 hrs; format: ADME, organism-based; details: in vivo
in vivo = details: mouse, plasma, iv, 5.7 mg/kg
4T1 [26] = test: Antitumor activity against mouse 4T1 cells implanted in BALB/c mouse assessed as decrease in serum IL-6 level at 5.7 mg/kg,iv administrated once per week for 4 weeks by ELISA; format: functional, organism-based
4T1 [27] = test: Antitumor activity against mouse 4T1 cells implanted in BALB/c mouse assessed as decrease in lung MMP2 expression level at 5.7 mg/kg,iv administrated once per week for 4 weeks in presence of MDA-205 by western blot assay; format: functional, organism-based
Summary of the method: (§3)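 4T1 cells injected into mammary fat pads of BALB/c mice. Saline vehicle or test article given iv once weekly for 4 weeks. Spleen, lung and tumor lysates immunoblotted for MMP2/MMP9 with β-actin as loading control. Bands averaged over five mice per group, representative of two independent experiments.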

4T1 [28] = test: Antitumor activity against mouse 4T1 cells xenografted with BALB/c mouse assessed as reduction lung metastatic nodules at 5.7 mg/kg,iv in presence of compound 6 administrated once per week for 4 weeks; format: functional, organism-based
Summary of the method: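 4T1 cells injected into mammary fat pads of BALB/c mice. Dosing iv once per week for 4 weeks, saline vehicle; single-agent arms were given alone or with the peptide component (5b or 6). Endpoints were body weight, tumour volume, tumour weight, lung metastatic nodule count and lung metastasis score. Mean ± SEM, n = 10; ANOVA and Student's t test.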

4T1 [29] = test: Antitumor activity against mouse 4T1 cells implanted in BALB/c mouse assessed as decrease in spleen MMP2 expression level at 5.7 mg/kg,iv administrated once per week for 4 weeks in presence of MDA-205 by western blot assay; format: functional, organism-based; summary of the method: as §3

CC(=O)O[C@@]12CO[C@@H]1C[C@H](O)[C@@]1(C)C(=O)[C@H](O)C3=C(C)[C@@H](OC(=O)[C@H](OC(=O)CCC(=O)NCCCC[C@H](NC(=O)CC[C@@H](NC(=O)[C@H](C)NC(=O)/C=C/c4ccc(F)cc4Cl)C(N)=O)C(=O)O)[C@@H](NC(=O)OC(C)(C)C)c4ccccc4)C[C@@](O)([C@@H](OC(=O)c4ccccc4)[C@H]21)C3(C)C showed an Activity [1] of 8%, an AUC(0-inf) [2] of 20800 ng·h/mL and an LD50 [3] of 13.2 mg/kg. For the same compound, the Vd [4] was 0.08 L/kg, the clearance [5] was 11.7 mL/min/kg and the Activity (4T1 [6]) was “Active”. For the same compound, the Drug metabolism [7] was “Metabolite_Detected”, the Activity [8] was “Non-Toxic” and the Activity (4T1 [9]) was “Active”. The MRT inf [10] was 26 min, the Activity (4T1 [11]) was “Active” and the Vd [12] was 0.076 L/kg. For the same compound, the AUC(0-t) at 24 h [13] was 15200 ng·h/mL, the half-life [14] was 18.3 min and the inhibition in vivo at 20 mg/kg (4T1 [15]) was 57.2%. For the same compound, the Activity (4T1 [16]) was “Active”, the Stability [17] was “Stable” and the Tmax [18] was 30 min. The Activity [19] was “Non-Toxic”, the clearance [20] was 2.55 mL/min/kg and the t1/2 [21] was 59 h. For the same compound, the half-life [22] was 10.6 min, the Tmax [23] was 30 min and the half-life [24] was 13.6 min. For the same compound, the Drug metabolism [25] was “Metabolite_Detected”.

For CC(=O)O[C@@]12CO[C@@H]1C[C@H](O)[C@@]1(C)C(=O)[C@H](O)C3=C(C)[C@@H](OC(=O)[C@H](O)[C@@H](NC(=O)OC(C)(C)C)c4ccccc4)C[C@@](O)([C@@H](OC(=O)c4ccccc4)[C@H]21)C3(C)C [DOCETAXEL ANHYDROUS], the AUC(0-t) at 72 h (in vivo) was 2.24 µM·h, the Activity (4T1 [26]) was “Active” and the Activity (4T1 [27]) was “inactive”. The Activity (4T1 [28]) was “inactive” and the Activity (4T1 [29]) was “inactive”.
